According to ChEMBL document CHEMBL1649283, “In vitro activities of piperaquine, lumefantrine, and dihydroartemisinin in Kenyan Plasmodium falciparum isolates and polymorphisms in pfcrt and pfmdr1” (Antimicrob Agents Chemother, 2009):

Key:
Assay type in all cases: functional, organism-based
[1] = test system: Plasmodium falciparum; experiment: Antiplasmodial activity against Plasmodium falciparum harboring mutant pfcrt-76 gene after 18 hrs by [3H]hypoxanthine incorporation assay
In short: (§1)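 Kenyan field isolates, culture-adapted in long term (some cryopreserved first), grown in RPMI 1640 with 15% human serum, HEPES, bicarbonate, glutamine and pABA. Genotyped at pfcrt 76 and pfmdr1 86 from dried blood spots. Threefold dilutions; 0.5% parasitemia, 1.5% hematocrit; 66 h at 37°C in 5% O2/5% CO2/90% N2, then [3H]hypoxanthine for 18 h. IC50 by nonlinear regression; each isolate measured twice.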

[2] = test system: Plasmodium falciparum; experiment: Antiplasmodial activity against multidrug-sensitive Plasmodium falciparum 3D7 after 18 hrs by [3H]hypoxanthine incorporation assay
In short: (§2)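 Reference strains (multidrug-resistant V1S, drug-sensitive 3D7) in RPMI 1640 with 15% human serum. Threefold drug dilutions; 0.5% parasitemia, 1.5% hematocrit; 66 h at 37°C under 5% O2/5% CO2/90% N2, then [3H]hypoxanthine added for 18 h, freeze-thaw lysis, counting. IC50 by nonlinear regression of dose-response; four determinations per strain.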

[3] = test system: Plasmodium falciparum; experiment: Antiplasmodial activity against Plasmodium falciparum clinical isolate after 18 hrs by [3H]hypoxanthine incorporation assay; in short: as §1
[4] = test system: Plasmodium falciparum; experiment: Antiplasmodial activity against Plasmodium falciparum harboring mutant pfmdr-1-86 gene after 18 hrs by [3H]hypoxanthine incorporation assay; in short: as §1
[5] = test system: Plasmodium falciparum; experiment: Antiplasmodial activity against Plasmodium falciparum harboring wild type pfmdr-1-86 gene after 18 hrs by [3H]hypoxanthine incorporation assay; in short: as §1
[6] = test system: Plasmodium falciparum; experiment: Antiplasmodial activity against multidrug-resistant Plasmodium falciparum […] after 18 hrs by [3H]hypoxanthine incorporation assay; in short: as §2
[7] = test system: Plasmodium falciparum; experiment: Antiplasmodial activity against Plasmodium falciparum harboring mutant pfcrt-76 and mutant pfmdr-1-86 gene after 18 hrs by [3H]hypoxanthine incorporation assay; in short: as §1
[8] = test system: Plasmodium falciparum; experiment: Antiplasmodial activity against Plasmodium falciparum harboring wild type and mutant pfmdr-1-86 gene after 18 hrs by [3H]hypoxanthine incorporation assay; in short: as §1
[9] = test system: Plasmodium falciparum; experiment: Antiplasmodial activity against Plasmodium falciparum harboring mutant pfcrt-76 and wild type pfmdr-1-86 gene after 18 hrs by [3H]hypoxanthine incorporation assay; in short: as §1
[10] = test system: Plasmodium falciparum; experiment: Antiplasmodial activity against Plasmodium falciparum harboring wild type pfcrt-76 and wild type pfmdr-1-86 gene after 18 hrs by [3H]hypoxanthine incorporation assay; in short: as §1
[11] = test system: Plasmodium falciparum; experiment: Antiplasmodial activity against Plasmodium falciparum harboring wild type and mutant pfcrt-76 gene after 18 hrs by [3H]hypoxanthine incorporation assay; in short: as §1
[12] = test system: Plasmodium falciparum; experiment: Antiplasmodial activity against Plasmodium falciparum harboring wild type pfcrt-76 and mutant pfmdr-1-86 gene after 18 hrs by [3H]hypoxanthine incorporation assay; in short: as §1
[13] = test system: Plasmodium falciparum; experiment: Antiplasmodial activity against Plasmodium falciparum harboring wild type pfcrt-76 gene after 18 hrs by [3H]hypoxanthine incorporation assay; in short: as §1

SMILES | IC50 [1] [nM] | IC50 [2] [nM] | IC50 [3] [nM] | IC50 [4] [nM] | IC50 [5] [nM] | IC50 [6] [nM] | IC50 [7] [nM] | IC50 [8] [nM] | IC50 [9] [nM] | IC50 [10] [nM] | IC50 [11] [nM] | IC50 [12] [nM] | IC50 [13] [nM]
C[C@H]1[C@@H](O)O[C@@H]2O[C@@]3(C)CC[C@H]4[C@H](C)CC[C@@H]1[C@@]24OO3 [ARTENIMOL] | < 25 | 2 | 2 | 2 | 3 | 2 |  |  |  |  |  |  | 
CCCCN(CCCC)CC(O)c1cc(Cl)cc2c1-c1ccc(Cl)cc1/C2=C/c1ccc(Cl)cc1 (configuration not stated) [LUMEFANTRINE] | 43 | 96 | 50 | 43 | 124 | 24 | 31 | 57 | 99 | 173 | 67 | 63 | 
CCN(CC)CCCC(C)Nc1ccnc2cc(Cl)ccc12 (configuration not stated) [CHLOROQUINE] | 57 |  |  |  |  |  | 72 |  | 54 |  | 21 |  | 
Clc1ccc2c(N3CCN(CCCN4CCN(c5ccnc6cc(Cl)ccc56)CC4)CC3)ccnc2c1 [PIPERAQUINE] | 38 | 27 | 32 |  |  | 42 |  |  |  |  |  |  | 35
